Experimental data published in ChEMBL document CHEMBL1153965, “Inhibitors of hepatitis C virus NS3/4A: alpha-ketoamide based macrocyclic inhibitors” (Bioorg Med Chem Lett, 2009).
pEC50, pKi: −log10 of the molar value.

What was measured:
Hepatitis C virus [1] = assay: Antiviral activity against HCV replication infected in human HuH7 cells after 96 hrs by replicon assay in presence of 10% FCS; type: functional, organism-based, Hepacivirus hominis, Huh-7
In short: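 Compounds incubated with replicon cells at 37 °C for 96 h in medium containing 10% FCS, with inhibition of replication read out to give EC50.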

[2] = Inhibition of full length HCV NS3/4A protease by TRF assay; parameters: species or system Hepacivirus hominis
[3] = Cytotoxicity against human HuH7 cells; type: cell-based, Huh-7
Hepatitis C virus [4] = assay: Antiviral activity against HCV replication infected in human HuH7 cells after 72 hrs by replicon assay in presence of 5% FCS; conditions: Huh-7, 72 h
[5] = Cmax in Wistar rat at 5 mg/kg, po; type: ADME, organism-based; parameters: dose 5 mg/kg, route oral; conditions: in vivo
In short: (§1)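 Male Wistar rats dosed orally at 5 mg/kg in PEG 400 vehicle, with plasma exposure measured. Values are geometric means from 3 animals.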

[6] = AUC (0 to infinity) in Wistar rat plasma at 5 mg/kg, po; type: ADME, organism-based; parameters: time infinity, dose 5 mg/kg, route oral; in short: as §1
[7] = Oral bioavailability in Wistar rat at 5 mg/kg; type: ADME, organism-based; conditions: in vivo
[8] = Drug level in Wistar rat liver at 5 mg/kg, po after 4 hrs; type: ADME, organism-based; parameters: dose 5 mg/kg, route oral; conditions: read-out: Drug uptake
Hepatitis C virus [9] = assay: Antiviral activity against HCV replication infected in human HuH7 cells after 48 hrs by replicon assay in presence of 2% FCS; conditions: Huh-7, 48 h

SMILES | pEC50 (Hepatitis C virus [1]; Hepatitis C virus, Huh-7, 96 h) | pKi [2] | pEC50 (Hepatitis C virus [4]) | Cmax [5] [nM] | AUC(0-inf) [6] [µM·h] | bioavailability [7] [%] | concentration at 4 h [8] [nM] | pEC50 (Hepatitis C virus [9]) | pEC50 (Hepatitis C virus [1]; huh-7) | CC50 [3] [µM]
CCC[C@H](NC(=O)[C@@H]1C[C@@H]2CN1C(=O)[C@H](C(C)(C)C)NC(=O)OCCCCCCc1cccc3c1CN(C3)C(=O)O2)C(=O)C(=O)NCc1ccccn1 | 6.10 | 6.75 |  |  |  |  |  |  |  | > 50
CCC[C@H](NC(=O)[C@@H]1C[C@@H]2CN1C(=O)[C@H](C(C)(C)C)NC(=O)OCCCCCCc1cccc3c1CN(C3)C(=O)O2)C(=O)C(=O)NC(C)CC (stereo not given in full) | 6.28 | 7.18 |  |  |  |  |  |  |  | > 50
CC(C)(C)NC(=O)N[C@H](C(=O)N1C[C@H]2[C@@H]([C@H]1C(=O)NC(CC1CCC1)C(=O)C(N)=O)C2(C)C)C(C)(C)C (stereo not given in full) [BOCEPREVIR] |  | 7.46 | 6.70 | 130 | 0.21 | 3.5 |  |  |  | > 50
CCC[C@H](NC(=O)[C@@H]1C[C@@H]2CN1C(=O)[C@H](C(C)(C)C)NC(=O)OCCCCCCc1cccc3c1CN(C3)C(=O)O2)C(=O)C(=O)NC1CCC1 | 6.03 | 6.85 |  |  |  |  |  |  |  | > 50
CCC(C)NC(=O)C(=O)C(CC(F)F)NC(=O)[C@@H]1C[C@@H]2CN1C(=O)[C@H](C(C)(C)C)NC(=O)OCCCCCCc1cccc3c1CN(C3)C(=O)O2 (single isomer, unassigned; diastereomer 1) | < 4.90 | 5.62 |  |  |  |  |  |  |  | > 50
CCC[C@H](NC(=O)[C@@H]1[C@H]2CCC[C@H]2CN1C(=O)[C@@H](NC(=O)[C@@H](NC(=O)c1cnccn1)C1CCCCC1)C(C)(C)C)C(=O)C(=O)NC1CC1 [TELAPREVIR] | 5.80 | 6.96 |  |  | 1.54 | 34.8 | 810 | 6.45 |  | > 50
CCC[C@H](NC(=O)[C@@H]1C[C@@H]2CN1C(=O)[C@H](C(C)(C)C)NC(=O)OCCCCCCc1cccc3c1CN(C3)C(=O)O2)C(=O)C(=O)NCc1ccccc1 | 5.88 | 6.62 |  |  |  |  |  |  |  | > 50
CCC[C@H](NC(=O)[C@@H]1C[C@@H]2CN1C(=O)[C@H](C(C)(C)C)NC(=O)OCCCCCCc1cccc3c1CN(C3)C(=O)O2)C(=O)C(=O)NC1CCCC1 | 5.98 | 7.11 |  |  |  |  |  |  |  | > 50

Continued, in another order:

pEC50 (Hepatitis C virus [1]; Hepatitis C virus, Huh-7, 96 h) | pKi [2] | pEC50 (Hepatitis C virus [4]) | Cmax [5] [nM] | AUC(0-inf) [6] [µM·h] | bioavailability [7] [%] | concentration at 4 h [8] [nM] | pEC50 (Hepatitis C virus [9]) | pEC50 (Hepatitis C virus [1]; huh-7) | SMILES | CC50 [3] [µM]
6.26 | 7.15 |  | 160 | 0.58 |  | 480 |  |  | C=CCNC(=O)C(=O)[C@H](CCC)NC(=O)[C@@H]1C[C@@H]2CN1C(=O)[C@H](C(C)(C)C)NC(=O)OCCCCCCc1cccc3c1CN(C3)C(=O)O2 | > 50
6.22 | 7.08 |  |  |  |  |  |  |  | CCC[C@H](NC(=O)[C@@H]1C[C@@H]2CN1C(=O)[C@H](C(C)(C)C)NC(=O)OCCCCCc1cccc3c1CN(C3)C(=O)O2)C(=O)C(=O)NC1CC1 | > 50
< 6.30 | 6.85 |  |  |  |  |  |  |  | CCC[C@H](NC(=O)[C@@H]1C[C@@H]2CN1C(=O)[C@H](C(C)(C)C)NC(=O)OCCCCCCc1cccc3c1CN(C3)C(=O)O2)C(=O)C(=O)NC(C)c1ccccc1 (stereo not given in full) | > 50
 | < 5.54 |  |  |  |  |  |  | < 5.20 | CCC(C)NC(=O)C(=O)C(CC(F)F)NC(=O)[C@@H]1C[C@@H]2CN1C(=O)[C@H](C(C)(C)C)NC(=O)OCCCCCCc1cccc3c1CN(C3)C(=O)O2 (single isomer, unassigned; diastereomer 2) | 
